Test results as given in ChEMBL document CHEMBL1156951, “Oxazolomycins: natural product lead structures for novel antibacterials by click fragment conjugation” (2010).
Calls of active or inactive are those of the source. The calls are words filed in the database; no cut-off is given here.

Key:
Format in all cases: functional
Escherichia coli [1] = assay: Antibacterial activity against Escherichia coli X580 at 4 mg/ml by hole plate assay; details: for zone of inhibition at 4000 µg/mL: read-out: DIZ
Method in brief: (§1)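 Hole-plate bioassay with samples at 4 mg/ml in 7:3 DMSO/H₂O, loaded into wells of bioassay plates and incubated overnight at 37 °C. The read-out was inhibition zone diameter in mm (±1 mm).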

Staphylococcus aureus = assay: Antibacterial activity against Staphylococcus aureus NCTC 6571 at 4 mg/ml by hole plate assay; method in brief: as §1
Escherichia coli [2] = assay: Antibacterial activity against Escherichia coli X580 assessed as zone of diameter per molar relative to cephalosporin
Method in brief: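 Hole-plate agar diffusion: test solutions were loaded into wells of bioassay plates and incubated overnight at 37 °C. Inhibition zone diameters were measured, and relative potency was expressed as zone diameter per M of analyte against standards prepared with cephalosporin C.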

Compound | zone of inhibition at 4000 µg/mL (Escherichia coli [1]) | diameter of the inhibition zone (DIZ) (Staphylococcus aureus) | Activity (Escherichia coli [2]) | diameter of the inhibition zone (DIZ) (Escherichia coli [1]) | zone of inhibition at 4000 µg/mL (Staphylococcus aureus; read-out: DIZ)
COC(=O)[C@]1(CO)NC(=O)C(C)(C)[C@@]1(O)C#CCCCCn1cc(CNC(=O)C(C)(C)C(O)c2ccccc2)nn1 (stereo partly drawn) | 15 mm | inactive | – | – | –
COC(=O)[C@]1(CO)NC(=O)C(C)(C)[C@@]1(O)CCCCCc1cc(CNC(=O)C(C)(C)C(O)CCCCc2ccccc2)on1 (stereo partly drawn) | 14 mm | inactive | 0.1% | – | –
CC1(C)C(=O)N[C@@](CO)(C(=O)O)[C@]1(O)C#Cc1ccccc1 | – | inactive | – | inactive | –
COC(=O)[C@]12CO[C@H](C(C)(C)C)N1C(=O)C(C)(C)[C@@]2(O)CCCCCCO | – | inactive | – | inactive | –
CCCCCCCC(O)C(C)(C)C(=O)NCc1cc(CCCCC[C@]2(O)C(C)(C)C(=O)N3[C@@H](C(C)(C)C)OC[C@@]32C(=O)OC)no1 (stereo partly drawn) | – | inactive | – | inactive | –
COC(=O)[C@]12CO[C@H](C(C)(C)C)N1C(=O)C(C)(C)[C@@]2(O)CCCCCc1cc(CNC(=O)C(C)(C)C(O)c2ccccc2)on1 (stereo partly drawn) | – | inactive | – | inactive | –
CCCCCCCC(O)C(C)(C)C(=O)NCc1cn(CCCCC#C[C@]2(O)C(C)(C)C(=O)N[C@@]2(CO)C(=O)OC)nn1 (stereo partly drawn) | – | inactive | – | inactive | –
COC(=O)[C@]12CO[C@H](C(C)(C)C)N1C(=O)C(C)(C)[C@@]2(O)C#Cc1ccccc1 | – | – | – | inactive | 13 mm
COC(=O)[C@]12CO[C@H](C(C)(C)C)N1C(=O)C(C)(C)[C@@]2(O)C#CCNC(=O)C(C)(C)C(O)c1ccccc1 (stereo partly drawn) | 17 mm | inactive | 0.1% | – | –
CCCCCCCC(O)C(C)(C)C(=O)NCc1cn(CCCCC#C[C@]2(O)C(C)(C)C(=O)N3[C@@H](C(C)(C)C)OC[C@@]32C(=O)OC)nn1 (stereo partly drawn) | 14 mm | inactive | – | – | –
COC(=O)[C@]1(CO)NC(=O)C(C)(C)[C@@]1(O)C#CCCCCn1cc(CNC(=O)C(C)(C)C(O)CCCCc2ccccc2)nn1 (stereo partly drawn) | 14 mm | inactive | – | – | –
COC(=O)[C@]1(CO)NC(=O)C(C)(C)[C@@]1(O)CCCCCc1cc(CNC(=O)C(C)(C)C(O)c2ccccc2)on1 (stereo partly drawn) | 13 mm | inactive | – | – | –
CCCCCCCCC#C[C@]1(O)C(C)(C)C(=O)N[C@@]1(CO)C(=O)OC | – | inactive | – | inactive | –
CCCCCCCC(O)C(C)(C)C(=O)NCc1cc(CCCCC[C@]2(O)C(C)(C)C(=O)N[C@@]2(CO)C(=O)OC)no1 (stereo partly drawn) | 17 mm | inactive | 0.2% | – | –
COC(=O)[C@]12CO[C@H](C(C)(C)C)N1C(=O)C(C)(C)[C@@]2(O)CCCCCc1cc(CNC(=O)C(C)(C)C(O)CCCCc2ccccc2)on1 (stereo partly drawn) | 15 mm | inactive | – | – | –
COC(=O)[C@]1(CO)NC(=O)C(C)(C)[C@@]1(O)C#CCNC(=O)C(C)(C)C(O)c1ccccc1 (stereo partly drawn) | – | inactive | – | inactive | –
COC(=O)[C@]1(CO)NC(=O)C(C)(C)[C@@]1(O)C#Cc1ccccc1 | – | inactive | – | inactive | –
CCCCCCCCC#C[C@]1(O)C(C)(C)C(=O)N2[C@@H](C(C)(C)C)OC[C@@]21C(=O)OC | – | inactive | – | inactive | –
COC(=O)[C@]12CO[C@H](C(C)(C)C)N1C(=O)C(C)(C)[C@@]2(O)C#CCCCCBr | 14 mm | inactive | 0.05% | – | –
COC(=O)[C@]12CO[C@H](C(C)(C)C)N1C(=O)C(C)(C)[C@@]2(O)C#CCCCCO | – | inactive | – | inactive | –
COC(=O)[C@]12CO[C@H](C(C)(C)C)N1C(=O)C(C)(C)[C@@]2(O)C#CCCCCn1cc(CNC(=O)C(C)(C)C(O)CCCCc2ccccc2)nn1 (stereo partly drawn) | 13 mm | inactive | – | – | –
COC(=O)[C@]12CO[C@H](C(C)(C)C)N1C(=O)C(C)(C)[C@@]2(O)C#CCCCCn1cc(CNC(=O)C(C)(C)C(O)c2ccccc2)nn1 (stereo partly drawn) | 14 mm | inactive | – | – | –
